Screening data (PubChem)
MEKK3 PB1 HTS = raises or lowers MEK5 binding to the human MEKK3 PB1 domain | Q99759 | bead-based flow cytometry, Alexa488-MEK5 binding to MEKK3; actives lie on both sides; 0 = blocked by unlabeled MEK5, 100 = vehicle | binding response (% of control), % at 10 µM | actives 1.4% (n = 290,000) | AID 1529;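 active = binding response more than 3 SD above or below the average of its plate-row segment, actives on both sides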;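 note: Alexa488 bead fluorescence after subtracting the streptavidin-only scavenger bead signal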
Target sequence (Q99759 whole entry, looked up, the tested form may be a part): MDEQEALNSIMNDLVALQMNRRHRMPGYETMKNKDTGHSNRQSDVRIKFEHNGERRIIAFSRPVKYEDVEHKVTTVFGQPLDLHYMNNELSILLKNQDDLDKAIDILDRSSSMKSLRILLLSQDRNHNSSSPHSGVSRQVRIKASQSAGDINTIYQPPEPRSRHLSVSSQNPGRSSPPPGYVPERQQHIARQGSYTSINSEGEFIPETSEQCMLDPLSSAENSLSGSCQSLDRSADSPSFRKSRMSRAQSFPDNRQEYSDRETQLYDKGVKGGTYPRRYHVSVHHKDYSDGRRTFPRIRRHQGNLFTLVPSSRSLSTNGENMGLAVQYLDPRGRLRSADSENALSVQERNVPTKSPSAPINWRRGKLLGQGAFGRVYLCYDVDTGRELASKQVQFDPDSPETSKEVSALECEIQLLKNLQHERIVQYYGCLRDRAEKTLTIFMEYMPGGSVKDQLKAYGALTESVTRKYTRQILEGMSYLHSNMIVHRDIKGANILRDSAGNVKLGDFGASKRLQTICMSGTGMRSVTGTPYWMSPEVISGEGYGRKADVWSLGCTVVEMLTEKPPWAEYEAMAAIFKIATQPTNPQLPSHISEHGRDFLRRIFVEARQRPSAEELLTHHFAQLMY
MEKK2mut PB1 HTS = signal of MEK5 binding to mutant human MEKK2 PB1 domain; bead flow cytometry, Alexa488-MEK5 binding to MEKK2 mutant; percent response, % at 10 µM; actives 0.35% (n = 290,000); in the data active = percent response above about 24%, passing the limit was not always enough
UBC13 polyUb = inhibitors of human UBC13 polyubiquitin chain formation; P61088; TR-FRET; inhibition, % at 20 µM; actives 0.47% (n = 330,000); AID 485273; in the data active = inhibition above about 45%, passing the limit was not always enough
MEKK2wt PB1 HTS = raises or lowers MEK5 binding to wildtype human MEKK2 PB1 domain. AID 1531. Q9Y2U5. bead flow cytometry, Alexa488-MEK5 binding to MEKK2 WT; actives lie on both sides. binding response (% of control), % at 10 µM. actives 1.1% (n = 290,000); in the data active = binding response below about 67% or above about 130%
Apaf1 inhib = blocks human Apaf-1 apoptosome activity; inhibition, % at 20 µM; actives 0.71% (n = 330,000); O14727; reconstituted apoptosome caspase-3 activity, DEVD-Rh110 fluorescence; active = inhibition of at least 40% at 20 µM;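 note: plate controls were DMSO wells for no effect and DEVD-CHO caspase inhibitor wells for full effect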
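System: Apoptosome proteins | Medium: Hepes pH 7.5 with detergent and BSA | Also added: Cytochrome c trigger plus (Z-DEVD)2-Rh110 caspase-3 substrate | Incubation: 30 min compound preincubation, 50 min activation, room temperature | Detection: Rhodamine 110 fluorescence at Ex 480/Em 540 nm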
MEKK2wt confirm = raises or lowers MEK5 binding to wildtype human MEKK2, retest. shares compounds with MEKK3 PB1 HTS. bead flow cytometry, Alexa488-MEK5 binding to MEKK2 WT; actives lie on both sides. binding response (% of control), % at 10 µM. actives 2.4% (n = 5,900); in the data active = binding response below about 16% or above about 210%; inactive = in between
MEKK2mut confirm = signal of MEK5 binding to mutant human MEKK2, retest. AID 1893. bead flow cytometry, Alexa488-MEK5 binding to MEKK2 mutant. shares compounds with MEKK3 PB1 HTS. percent response, % at 10 µM. actives 2% (n = 5,900); in the data active = percent response mostly above about 71%, no sharp cut-off; inactive = mostly below about 38%;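 note: higher means compound restores mutant binding toward wildtype level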
MEKK3 confirm = MEKK3-MEK5 PB1 inhibition, single concentration confirmation; actives 1.8% (n = 5,900); bead flow cytometry, Alexa488-MEK5 binding to MEKK3; active compounds read low; shares compounds with MEKK3 PB1 HTS; AID 1894; binding response (% of control), % at 10 µM;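 active = binding response below 72% of control, or above a set upper limit, though filed actives all read lower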;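 note: 100% = DMSO only wells and 0% = binding blocked by excess unlabeled MEK5; lower values mean stronger disruption of MEK5 binding to MEKK3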
* marks the source's active call; other numbers are inactive results; . = no result given; [ ] = dose if it differs, or a comment. In the library only some 2.9% were active in any assay of this set; here they are far more common.

SMILES	MEKK3 PB1 HTS	MEKK2mut PB1 HTS	UBC13 polyUb	MEKK2wt PB1 HTS	Apaf1 inhib	MEKK2wt confirm	MEKK2mut confirm	MEKK3 confirm
CCN(CC)CCN(C(=O)CN1C(=O)c2ccccc2C1=O)c1nc2cc3c(cc2s1)OCO3	105	14	6	122	23	.	.	.
COc1ccc(C2=CC(=O)CCC2)cc1	101	0	0	100	2	.	.	.
CCC(/C=C1\Sc2ccc(OC)cc2N1CC)=C\c1sc2ccc(OC)cc2[n+]1CCCS(=O)(=O)[O-]	56*[inhibitor]	-45	-20	6.0*[inhibitor]	9	17*[inhibitor]	-32	64*
CCC(=O)Nc1ccc(Cl)c(NC(=S)NC(=O)COc2ccc(Cl)cc2)c1	74*[inhibitor]	-1	-16	97	12	103	3	103
Cn1ncc(Cl)c1C(=O)NC1CCCC1	106	9	-9	112	-2	.	.	.
Cc1cc(OCC(=O)NC2CCCCC2)ccc1Cl	147*	2	-5	105	-2	107	3	102
O=C(Nc1ccccc1)C(c1ccccc1)C1CCCC1 (stereo not given)	148*	0	.	104	.	107	10	105
CCOC(=O)COc1c(Cl)cc(C2NC(=S)NC(c3ccccc3)=C2C(C)=O)cc1OCC (stereo not given)	94	9	-7	99	17	.	.	.
C#CCOCCOCCOCCNc1nc(N2CCN(C(=O)[C@H](CCC(=O)O)n3cc(C(N)CC(C)C)nn3)CC2)nc(N2CCN(C(=O)[C@H](Cc3ccc(O)cc3)n3cc(C(N)[C@H](C)CC)nn3)CC2)n1 (stereo not given in full)	96	-5	-7	97	8	.	.	.
Cc1ccc(C(c2cc(Br)ccc2O)N2CCSCC2)cc1 (stereo not given)	.	.	-6	.	4	.	.	.
Cc1oc2c(CN3CCOCC3)c(O)ccc2c(=O)c1-c1ccc(Cl)cc1	38*[inhibitor]	-16	10	44*[inhibitor]	-3	107	7	101
CCCCN(CCCC)c1ncnc2nc[nH]c12	123	0	29	102	-1	.	.	.
COc1ccc(CC(=O)NNC(=O)c2cnccn2)cc1	110	0	4	105	-7	.	.	.
Cc1nc(-c2ccccn2)nc(SCC(=O)c2ccc(F)cc2)c1Cl	134*	31	6	113	1	103	-1	97
CC(=O)Nc1ccc(NC(=O)CSc2nnc(-c3ccco3)o2)cc1	129*	1	-7	112	9	95	-25	93
Cc1cccc(N(C(=O)Nc2ccccc2)C2=NCC(C)S2)c1 (stereo not given)	105	1	4	102	-2	.	.	.
CC(C)N(c1ccccc1)c1ccc(NC(=O)COC(=O)CCN2C(=O)c3cccc([N+](=O)[O-])c3C2=O)cc1	48*[inhibitor]	-2	-14	90	32	94	-7	93
COCCCNC(=O)c1ccc2nc(Cc3ccc(OC)cc3)oc2c1	38*[inhibitor]	-15	7	16*[inhibitor]	-13	104	2	104
COc1ccc(-c2cc3ccccc3n2CC(O)CN2CCC(C)CC2)cc1 (stereo not given)	99	16	8	149*	34	152	34	107
COc1cc(C)ccc1OCCOCCOc1cc(C)c(C)cc1Br	134*	0	0	106	15	104	10	103
CS(=O)(=O)Nc1cccc(C2=NN(C(=O)c3ccccc3Cl)C(c3ccccc3O)C2)c1 (stereo not given)	105	3	9	101	12	.	.	.
Cc1cc(C)cc(N(CC(=O)NC2CCCC2)C(=O)CCC(=O)Nc2nc(C)cs2)c1	102	2	-1	97	7	.	.	.
Cc1ccc2[nH]cc(CCNC(=O)CN3C(=O)c4ccccc4C3=O)c2c1	147*	-1	3	109	-1	94	-11	91
